# Source: article PMC2865030 (Biochemical Journal, 2008)
# Ends that are not written are not given here.
# How the values were obtained:
# [1] = biological target: T1, Tah1 (Saccharomyces cerevisiae, UniProt P25638); assay: ITC of peptides injected into Tah1; assay type: binding, S. cerevisiae
# T1 sequence (P25638 1-111): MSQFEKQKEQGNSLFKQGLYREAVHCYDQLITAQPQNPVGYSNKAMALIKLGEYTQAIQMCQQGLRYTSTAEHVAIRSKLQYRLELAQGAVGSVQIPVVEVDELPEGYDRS
# [2] = biological target: T1, Tah1; assay: Sedimentation equilibrium analytical ultracentrifugation of Tah1; assay type: physicochemical, S. cerevisiae; conditions: for Kd: 20 °C, pH 7.5
# How it was run: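 Tag-cleaved Tah1 was dialysed into 20 mM Tris/HCl pH 7.5, 1 mM EDTA, 5 mM NaCl. Sedimentation equilibrium was run at 20 °C, loading 7.0 and 0.5 mg·ml−1 (547 and 39 µM), with a 12 mm path. Initial scans at 726 g checked for aggregates, followed by 39030 g, scanning hourly until unchanged (24 h). Data were fitted by INVEQ, Mfit and NONLIN, and Ka was reciprocated to Kd. Reversible versus irreversible dimer was judged by comparing the two loadings.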
# [3] = biological target: yeast Hsp90 M705V; assay: ITC of TPR-domain proteins with yeast Hsp90 M705V; assay type: binding; conditions: 300 μM Tah1 injected into 30 μM yeast Hsp90 M705V, 4 °C, pH 8.0
# How it was run: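 ITC: mouse CHIP or yeast Tah1 (His tags cleaved) at 300 µM was titrated as 9–11 injections of 27 µl into 30 µM yeast Hsp90 M705V. Runs were at 30 °C for CHIP and 4 °C for Tah1, in 20 mM Tris/HCl pH 8.0, 1 mM EDTA, 5 mM NaCl. Data were corrected for separately measured heat of dilution and fitted by nonlinear least squares for stoichiometry, binding constant and enthalpy.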
Substance,Kd [1] [µM],other results
PADTEAEEVD,3.3 ± 0.2,–
AEGPTMEEVD,4.2 ± 0.5,–
"Tah1: TPR-containing protein associated with Hsp90, S. cerevisiae, 111 amino acid residues, Hsp90-interacting co-chaperone",–,"dimeric species present ([2]; estimated from INVEQ fit, sedimentation equilibrium): approx. 19%; Kd ([2]; read-out: Kd by INVEQ, Tah1 0.5 mg·ml−1 (39 μM), monomer-dimer): 510 µM; Kd ([2]; read-out: Kd′ by NONLIN′, Tah1 0.5 mg·ml−1 (39 μM)): 150 µM; Kd ([2]; read-out: Kd′ by NONLIN′, Tah1 7.0 mg·ml−1 (547 μM)): 1800 µM; Kd [3]: 13 ± 1.7 µM"
PADTEVEEVD,9.8 ± 0.7,–
AEGPTAEEVD,14.8 ± 0.7,–
PADAAMEEVD,0.75 ± 0.04,–
